These results are taken from article PMC3204611 (Cancer prevention research (Philadelphia, Pa.), 2010).

“Also recorded” adds a separate entry of the source. Like-named read-outs stand apart in the source and are kept apart here.

Data set [1] relates to N-methyl-N-nitrosourea (MNU)-induced mammary cancer. The note with it: cited from earlier work; for average tumors per animal: controls 6.0.
The conditions of data set [2]: rats, 7 days, cited from earlier work.
In data set [3] the test system is KLF4-mediated tumor initiation. The note with it: cited from earlier work.
A further data set relates to colony formation. The settings on record: 0.1 μmol/L (29 ng/mL); cited from earlier work.
Data set [4] is described as follows: Toxicity / adverse events. In kind it is in vivo, human. The method, boiled down: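 Healthy adults aged 18-65 years took one oral dose (5, 10 or 20 mg) in the morning on an empty stomach. Dose cohorts were escalated in sequence and subjects stayed 24 h as inpatients. Toxicity was assessed on day 8, with contact on day 30, and graded by NCI-CTCAE. Serum TG was taken at screening, 24 h and day 8. Dose versus TG change was tested by Jonckheere-Terpstra.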

The conditions of data set [5]: doses significantly higher than needed for chemopreventive activity; cited from earlier work.
Another data set deals with RAR. The settings on record: relative to 9-cis-RA and other RA; cited from earlier work.
A short description of data set [6]: Stability of 9cUAB30 in spiked human plasma and urine stored at -70 °C. In kind it is in vitro ADME. Put shortly:
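Blank human plasma and urine were spiked from a 1 μg/mL stock standard to 10 and 40 ng/mL (plasma, urine) and 100 ng/mL (urine only), then held at -70 °C for 12 weeks. Samples were run in triplicate by LC-MS/MS after liquid-liquid extraction with 9-cis-RA as internal standard. LLOQ was 1.56 ng/mL.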

A short description of data set [7]: Single-dose pharmacokinetics of 9cUAB30 in healthy volunteers. In kind it is in vivo, human.
Data set [8] relates to human breast cancer cells. The settings on record: cited from earlier work.
The subject of another data set is Human hepatocytes. The settings on record: treatment up to 50 μmol/L; cited from earlier work.
Setting [9] is: single dose 5, 10 or 20 mg, 14 subjects.
Setting [10] is: single dose 5, 10 or 20 mg, all subjects n = 14.

With `CC/C(=C(\c1ccccc1)c1ccc(OCCN(C)C)cc1)c1ccccc1` [tamoxifen, reference compound], the “average tumors per animal” value in [1] (tamoxifen 0.4 mg/kg of diet) is recorded as 4.6 tumors per animal.

Turning to `CC1=C(/C=C/C(C)=C\C=C\C(C)=C\C(=O)O)C(C)(C)CCC1` [9-cis-RA, 9-cis-retinoic acid, reference compound], in [2] (60 mg/kg of diet), the “increase of serum TGs compared to untreated controls” value was 5 fold.

For `CC(=C/C=C/C(C)=C/C(=O)O)/C=C1\CCCc2ccccc21` [9cUAB30, (2E,4E,6Z,8E)-8-(3′,4′-Dihydro-1′(2′H)-naphthalen-1′-ylidene)-3,7-dimethyl-2,4,6-octatrienoic Acid], the “concentration required to prevent KLF4-mediated tumor initiation” value in data set [3] was 1 µmol/L. Moreover, the “concentration required to prevent KLF4-mediated tumor initiation” value in data set [3] (printed conversion of 1 μmol/L) is 294 ng/mL. In [2] (200 or 800 mg/kg of diet), the “effect on serum TG levels” value is “did not affect serum TG levels”. Further, the “colony formation, % of untreated cells” value with colony formation is on record as 62%. For the same molecule, the “patients with grade 2 toxicity” value in [4] (10-mg dose level, 6 subjects) is listed as 1. Further, the “Mean TG levels” value in [4] (day 8, all subjects, screening 116 ± 34.8) is recorded as 114 ± 44.5. Also, in data set [4] (differences between the treatment groups 5, 10, 20 mg), the “change in TG levels from baseline” value is recorded as “not statistically significant; also recorded: did not significantly increase change in serum TGs”. For the same molecule, in [4] (dose level 5 mg), the “subjects with ≥ grade 2 toxicity” value is recorded as “No subjects”. Further, the “subjects with ≥ grade 2 toxicity” value in data set [4] (dose level 20 mg) is reported as “No subjects”. In data set [4] (setting [9]), the “grade 3 or 4 toxicities” value was “no grade 3 or 4 toxicities reported”, the “patients experiencing grade 2 toxicity” value turned out to be 1 and the tolerability entry is listed as “well tolerated”. Moreover, in data set [4] (setting [10]), the “Diarrhea, Grade II, patients (%)” value was found to be 0; the “Dizziness, Grade I, patients (%)” value came to 0; the “Elevated chloride, Grade II, patients (%)” value was determined as 0; the “Elevation in cholesterol, Grade II, patients (%)” value turned out to be 0. Besides, in data set [4] (setting [10]), the “Elevation in triglycerides, Grade II, patients (%)” value is given as 0; the “Fatigue, Grade I, patients (%)” value is 0; the “Headache, Grade II, patients (%)” value was found to be 0; the “Nasal congestion, Grade II, patients (%)” value was found to be 0. Moreover, in data set [4] (setting [10]), the “Nausea and vomiting, Grade I, patients (%)” value was 0; the “Reduced hemoglobin, Grade II, patients (%)” value came to 0. Besides, the “decrease of MNU-induced mammary cancer incidence compared to controls” value in data set [1] (200 mg/kg/d diet) is 63%. For the same molecule, the “average tumors per animal” value in [1] (9cUAB30 150 mg/kg of diet) is 4.3 tumors per animal. Besides, in [5], the “toxicity in animal models” value was “toxicity was not reported”. For the same molecule, in the data set with RAR, the RAR-binding activity entry is “little or no RAR-binding activity”. Moreover, in data set [6] (human plasma, −70 °C, 10 and 40 ng/mL), the stability in plasma result is “stable for 12 weeks”. Further, the stability in urine entry in data set [6] (human urine, −70 °C, 10, 40 and 100 ng/mL) is on record as “stable for 12 weeks”. Further, the “dose required to achieve maximal concentrations of 0.294 μg/mL” value in [7] (assuming 1 compartment, first-order elimination, extrapolated from 20-mg dose) is 60 mg. The same molecule yielded a CL renal in [7] (human, urine and plasma, po) of 0.3 to 1.72 mL/min. Moreover, the oral availability result in data set [7] (single oral dose, fasted healthy volunteers) is recorded as “orally available”. Also, the cell proliferation result in [8] is “significant inhibition of cell proliferation”. Moreover, in the data set with Human hepatocytes, the cytotoxicity result is recorded as “no signs of cytotoxicity”.
